Source: ChEMBL document CHEMBL5550195, “Synthesis and in vitro evaluation of novel amino-phenylmethylene-imidazolone 5-HT2A receptor antagonists” (RSC Med Chem, 2024)
Active and inactive are the calls of the source. The calls are words filed in the database; no cut-off is given here.

How the values were obtained:
[1] = biological target: T1, 5-hydroxytryptamine receptor 2A (Homo sapiens, UniProt P28223); test: Displacement of [3H] Ketanserin from 5HT2A receptor (unknown origin) at 10 uM incubated for 0.5 hrs by microbeta2 plate reader assay relative to control; conditions: for inhibition: filed as antagonist
T1 sequence (P28223 whole entry): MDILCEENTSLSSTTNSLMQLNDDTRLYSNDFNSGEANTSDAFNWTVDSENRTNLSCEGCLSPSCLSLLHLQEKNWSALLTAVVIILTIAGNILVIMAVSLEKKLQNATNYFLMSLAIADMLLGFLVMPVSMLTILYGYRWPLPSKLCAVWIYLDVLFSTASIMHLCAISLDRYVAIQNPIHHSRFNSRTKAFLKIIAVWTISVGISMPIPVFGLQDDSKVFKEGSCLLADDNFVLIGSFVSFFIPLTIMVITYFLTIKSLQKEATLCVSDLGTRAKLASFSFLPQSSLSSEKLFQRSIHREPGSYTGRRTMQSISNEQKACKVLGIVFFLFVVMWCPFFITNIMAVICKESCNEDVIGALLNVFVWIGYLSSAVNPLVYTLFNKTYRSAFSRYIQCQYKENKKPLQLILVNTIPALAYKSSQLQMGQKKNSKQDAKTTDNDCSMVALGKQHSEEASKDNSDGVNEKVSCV
How it was run: (§1)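 Filtration binding on 5-HT2A membranes. Serially diluted compound, with ketanserin as reference, was mixed with membrane and [3H]ketanserin, with separate nonspecific-binding wells, and shaken at 300 rpm. Mixtures were filtered through PEI-soaked GF filter plates and washed 4× with cold buffer. Filters were dried 1 h at 50 °C and bound 3H was counted by scintillation. IC50 came from dose-response fits and Ki was also reported; the top dose was 10000 nM.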

[2] = Kinetic solubility of compound in PBS at pH 7.4 incubated for 2 hrs in shaker by LC-MS/MS analysis; type: physicochemical; conditions: read-out: Kinetic_solubility
How it was run: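 Compound from 10 mM DMSO stock was added in duplicate to pH 7.4 PBS, 30 µL into 970 µL, and stirred/shaken at 1100 rpm for 2 h at room temperature. The mixture was vacuum filtered and the filtrate diluted in methanol/DMSO. Quantification was by LC-MS/MS (positive ESI, MRM) against 3 µM standards, with progesterone as positive control. The assay upper limit was 300 µM.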

[3] = biological target: T1, 5-hydroxytryptamine receptor 2A; test: Antagonist activity at 5-HT2A receptor (unknown origin) assessed as inhibition of 5-HT stimulated IP1 production incubated for 1 hr by HTRF method; type: functional
How it was run: (§2)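 IP-One HTRF immunoassay for 5-HT2A Gαq signalling. Cells were seeded at 7,500 per well and given varying doses of compound. The agonist-mode reference was serotonin and the antagonist-mode reference was methiothepin. Incubation was 1 h at 37 °C, then lysis with d2-labelled IP1 and terbium cryptate anti-IP1 antibody for 1 h at room temperature. Fluorescence was read at 615/665 nm. IP1 was quantified against a 9-point standard curve, 4-fold from 7,700 nM, run in duplicate. Values came from log(inhibitor) vs response, variable-slope fit.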

[4] = biological target: T1, 5-hydroxytryptamine receptor 2A; test: Antagonist activity at 5-HT2A receptor (unknown origin) assessed as inhibition of 5-HT stimulated IP1 production at 10 uM incubated for 1 hr by HTRF method relative to control; type: functional; design: scale not given: the % may be the effect or the level left; conditions: filed as antagonist; how it was run: as §2
[5] = biological target: T1, 5-hydroxytryptamine receptor 2A; test: Agonist activity at 5-HT2A receptor (unknown origin) assessed as IP1 accumulation at 0.0004 to 10 uM incubated for 1 hr by HTRF method; type: functional; conditions: dose 0.0004-10 µM; how it was run: as §2
[6] = biological target: T1, 5-hydroxytryptamine receptor 2A; test: Displacement of [3H] Ketanserin from 5HT2A receptor (unknown origin) incubated for 0.5 hrs by microbeta2 plate reader assay; how it was run: as §1

Row | SMILES | Activity [1] | solubility kinetic at 2 h [2] | inhibition [1] | IC50 [3] | Activity [4] | Activity [5] | Ki [6]
1 | COc1cc(/C=C2\N=C(N)NC2=O)cc(OC)c1OC.Cl | inactive | ≥ 20 µM | – | – | – | – | –
2 | COc1cc(/C=C2\C(=O)N(C)C(=N)N2C)cc(OC)c1OC.Cl | inactive | ≥ 20 µM | – | – | – | – | –
3 | COc1ccc(OC)c(/C=C2\N=C(N)NC2=O)c1.Cl | – | ≥ 20 µM | 95% | 887 nM | 93% | inactive | 233 nM

The remaining lines, values ahead:

Row | Activity [1] | solubility kinetic at 2 h [2] | inhibition [1] | IC50 [3] | Activity [4] | Activity [5] | Ki [6] | SMILES
4 | inactive | ≥ 20 µM | – | – | – | – | – | COc1cc(/C=C2\C(=O)N=C(N)N2C)cc(OC)c1OC.Cl
5 | – | ≥ 20 µM | 97% | 58 nM | 100% | inactive | 19 nM | COc1cc(/C=C2\N=C(N)NC2=O)c(OC)cc1Br.Cl
6 | – | ≥ 20 µM | – | – | – | – | – | COc1cc(/C=C2\C(=O)N=C(N)N2C)c(OC)cc1Br.Cl
7 | – | ≥ 20 µM | – | – | – | – | > 3880 nM | COc1ccc(OC)c(/C=C2\C(=O)N=C(N)N2C)c1.Cl
